ΔTm data for one compound are collected here from ChEMBL document CHEMBL4725345, “DFG-1 Residue Controls Inhibitor Binding Mode and Affinity, Providing a Basis for Rational Design of Kinase Inhibitor Selectivity” (J Med Chem, 2020).

Test [1] addresses Bone morphogenetic protein receptor type-1A (Homo sapiens) (UniProt P36894). Description: Binding affinity to BMPR1A (unknown origin) assessed as change in melting temperature at 10 uM incubated for 10 mins using SYPRO orange dye by RT-PCR-based fluorescence assay. In a few lines:
(§1)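 Recombinant kinase domain at 2 μM in 10 mM HEPES pH 7.5, 500 mM NaCl, mixed with 10 μM inhibitor for 10 min at room temperature; SYPRO orange added at 1:1000; temperature-dependent unfolding fluorescence read on a real-time PCR instrument; Tm shift derived by a previously described method.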

For test [2], the target named is TGF-beta receptor type-2 (Homo sapiens) (UniProt P37173). Put plainly: Binding affinity to TGFBR2 (unknown origin) assessed as change in melting temperature at 10 uM incubated for 10 mins using SYPRO orange dye by RT-PCR-based fluorescence assay. In a few lines: as §1
Test [3] addresses Activin receptor type-1 (Homo sapiens) (UniProt Q04771). Put plainly: Binding affinity to ACVR1 (unknown origin) assessed as change in melting temperature at 10 uM incubated for 10 mins using SYPRO orange dye by RT-PCR-based fluorescence assay. Summed up:
as §1

The target of test [4] is T1, Serine/threonine-protein kinase haspin (Homo sapiens) (UniProt Q8TF76).
T1 sequence (whole entry): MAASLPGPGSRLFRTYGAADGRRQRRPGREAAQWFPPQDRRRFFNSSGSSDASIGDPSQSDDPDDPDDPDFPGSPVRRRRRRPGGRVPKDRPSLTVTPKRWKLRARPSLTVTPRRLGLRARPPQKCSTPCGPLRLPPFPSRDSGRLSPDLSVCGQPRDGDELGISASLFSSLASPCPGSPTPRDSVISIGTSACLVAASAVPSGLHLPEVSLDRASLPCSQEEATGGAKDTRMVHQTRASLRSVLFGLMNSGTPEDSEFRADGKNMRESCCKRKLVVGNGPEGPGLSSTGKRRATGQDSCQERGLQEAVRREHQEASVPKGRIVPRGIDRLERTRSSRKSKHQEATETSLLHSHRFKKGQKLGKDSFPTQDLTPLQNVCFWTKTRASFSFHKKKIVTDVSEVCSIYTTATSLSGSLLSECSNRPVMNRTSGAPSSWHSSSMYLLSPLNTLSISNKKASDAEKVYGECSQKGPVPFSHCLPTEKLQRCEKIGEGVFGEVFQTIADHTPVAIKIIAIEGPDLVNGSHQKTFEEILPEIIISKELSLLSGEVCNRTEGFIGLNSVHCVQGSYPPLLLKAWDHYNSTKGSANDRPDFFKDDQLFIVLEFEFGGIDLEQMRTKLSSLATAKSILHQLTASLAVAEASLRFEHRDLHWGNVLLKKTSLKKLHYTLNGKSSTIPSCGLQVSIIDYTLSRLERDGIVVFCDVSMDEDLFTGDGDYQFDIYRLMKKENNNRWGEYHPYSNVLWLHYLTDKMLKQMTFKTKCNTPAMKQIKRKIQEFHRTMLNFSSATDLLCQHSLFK
Put plainly: Binding affinity to haspin (unknown origin) assessed as change in melting temperature at 10 uM incubated for 10 mins using SYPRO orange dye by RT-PCR-based fluorescence assay. In a few lines:
as §1

The target in test [5] is AP2-associated protein kinase 1 (Homo sapiens) (UniProt Q2M2I8). Put plainly: Binding affinity to AAK1 (unknown origin) assessed as change in melting temperature at 10 uM incubated for 10 mins using SYPRO orange dye by RT-PCR-based fluorescence assay. In a few lines: as §1
Test [6] addresses BMP-2-inducible protein kinase (Homo sapiens) (UniProt Q9NSY1). Put plainly: Binding affinity to BIKE (unknown origin) assessed as change in melting temperature at 10 uM incubated for 10 mins using SYPRO orange dye by RT-PCR-based fluorescence assay. Summed up: as §1
Test [7] deals with Receptor-interacting serine/threonine-protein kinase 2 (Homo sapiens) (UniProt O43353). Description: Binding affinity to RIPK2 (unknown origin) assessed as change in melting temperature at 10 uM incubated for 10 mins using SYPRO orange dye by RT-PCR-based fluorescence assay. In a few lines:
as §1

For test [8], the target named is Serine/threonine-protein kinase pim-2 (Homo sapiens) (UniProt Q9P1W9). Description: Binding affinity to PIM2 (unknown origin) assessed as change in melting temperature at 10 uM incubated for 10 mins using SYPRO orange dye by RT-PCR-based fluorescence assay. In a few lines:
as §1

Test [9] has as its target Casein kinase I isoform epsilon (Homo sapiens) (UniProt P49674). Description: Binding affinity to CSNK1E (unknown origin) assessed as change in melting temperature at 10 uM incubated for 10 mins using SYPRO orange dye by RT-PCR-based fluorescence assay. Summed up:
as §1

In test [10] the target is Activin receptor type-2A (Homo sapiens) (UniProt P27037). Put plainly: Binding affinity to ACTR2 (unknown origin) assessed as change in melting temperature at 10 uM incubated for 10 mins using SYPRO orange dye by RT-PCR-based fluorescence assay.
Test [11] addresses Ribosomal protein S6 kinase alpha-1 (Homo sapiens) (UniProt Q15418). Description: Binding affinity to RSK1B (unknown origin) assessed as change in melting temperature at 10 uM incubated for 10 mins using SYPRO orange dye by RT-PCR-based fluorescence assay.

Where only a bound is given, the exact number is not on record here.

Regarding `CC(=O)c1cccc(-c2cnc3ccc(NCC4CC4)nn23)c1`, the ΔTm in [1], in [2], in [3], in test [4], in [5] and in test [6] was above 6 °C throughout. In addition, the thermal shift (ΔTm) (commonly the change in melting temperature against a reference sample) was above 4 °C in [7]; above 4 °C in test [8]; above 4 °C in test [9]; above 6 °C in test [10]; above 4 °C in [11].
